In brackets after ≈: the same amount, converted by molar mass.
Assays:
[1] = Therapeutic index, ratio of CC50 for human C8166 cells to EC50 for HIV1; type: cell-based; settings: read-out: Ratio CC50/EC50
Method in brief: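 Ratio of CC50 (MTT cytotoxicity in C8166 cells) to EC50, where EC50 comes from an assay of inhibition of HIV-1 cytopathic effects; azidothymidine served as the positive control.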

[2] = Cytotoxicity against human C8166 cells by MTT assay; type: cell-based
Method in brief: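 C8166 cells assessed by MTT, with cytotoxicity expressed as CC50; azidothymidine served as the positive control.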

[3] = system: Human immunodeficiency virus 1; assay: Antiviral activity against HIV1 infected in human C8166 cells assessed as inhibition of virus-induced cytopathic effect; type: functional, organism-based; settings: Human immunodeficiency virus 1, C8166
Method in brief: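 HIV-1 cytopathic-effect inhibition assay in C8166 cells gives EC50; cytotoxicity to C8166 cells measured in parallel by MTT to give CC50. Azidothymidine served as positive control.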

Tobacco mosaic virus [4] = assay: Antiviral activity against Tobacco mosaic virus infected in right side leaf of Nicotiana glutinosa at 20 uM after 3 to 4 days by half-leaf method; type: functional
Method in brief: (§1)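 Half-leaf assay on N. glutinosa (local lesion host, 5–6-leaf stage, insect-free greenhouse). Purified TMV diluted to 32 μg/mL in 0.01 M PBS, mixed with compound (DMSO stock diluted with water) for 30 min, then rubbed on the left half-leaf; the right half received virus plus equal DMSO as control. Local lesions counted 3 or 4 days later, three repetitions; inhibition = (C−T)/C×100; ningnanmycin positive control.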

Tobacco mosaic virus [5] = assay: Antiviral activity against Tobacco mosaic virus infected in leaf of Nicotiana glutinosa assessed as protection against viral infection at 20 uM treated 6 hrs before infection; type: functional
Method in brief: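 Protection test: N. glutinosa leaves pretreated with 20 μM compound solution or DMSO solution for 6 h, then inoculated with purified TMV. Local lesions counted on the host leaves and inhibition rate computed from lesion numbers versus the DMSO control.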

Tobacco mosaic virus [6] = assay: Antiviral activity against Tobacco mosaic virus infected in right side leaf of Nicotiana glutinosa after 3 to 4 days by half-leaf method; type: functional, organism-based; method in brief: as §1
Tobacco mosaic virus [7] = assay: Antiviral activity against Tobacco mosaic virus infected in right side leaf of Nicotiana glutinosa at 160 uM after 3 to 4 days by half-leaf method; type: functional; method in brief: as §1
Tobacco mosaic virus [8] = assay: Antiviral activity against Tobacco mosaic virus infected in right side leaf of Nicotiana glutinosa at 80 uM after 3 to 4 days by half-leaf method; type: functional; method in brief: as §1
Tobacco mosaic virus [9] = assay: Antiviral activity against Tobacco mosaic virus infected in right side leaf of Nicotiana glutinosa at 40 uM after 3 to 4 days by half-leaf method; type: functional; method in brief: as §1
Tobacco mosaic virus [10] = assay: Antiviral activity against Tobacco mosaic virus infected in right side leaf of Nicotiana glutinosa at 10 uM after 3 to 4 days by half-leaf method; type: functional; method in brief: as §1
Tobacco mosaic virus [11] = assay: Antiviral activity against Tobacco mosaic virus infected in right side leaf of Nicotiana glutinosa at 5 uM after 3 to 4 days by half-leaf method; type: functional; method in brief: as §1

Cc1cc(=O)c2c(O)c(C)c(O)c(C)c2o1
selectivity ratio [1]: 10.5 | CC50 [2]: 57.5 µg/mL (≈ 261 µM) | EC50 [3]: 5.46 µg/mL (≈ 24.8 µM) | inhibition at 20 µM (Tobacco mosaic virus [4]): 8.6%

CC1(C)Oc2cc3oc(CO)cc(=O)c3c(O)c2C[C@@H]1O[C@@H]1O[C@H](CO)[C@@H](O)[C@H](O)[C@H]1O
selectivity ratio [1]: > 109 | CC50 [2]: > 200 µg/mL

COc1cc2oc(C)cc(=O)c2c(O)c1CC=C(C)C
selectivity ratio [1]: 15.2 | CC50 [2]: 74.3 µg/mL (≈ 271 µM) | EC50 [3]: 4.89 µg/mL (≈ 17.8 µM) | inhibition at 20 µM (Tobacco mosaic virus [4]): 8.7%

Cc1cc(=O)c2c(CC(C)O[C@@H]3O[C@H](CO)[C@@H](O)[C@H](O)[C@H]3O)cc(O)cc2o1 (some centres undefined)
selectivity ratio [1]: 63.3 | CC50 [2]: 118 µg/mL (≈ 299 µM) | EC50 [3]: 1.87 µg/mL (≈ 4.72 µM) | inhibition at 20 µM (Tobacco mosaic virus [4]): 8.6%

COc1cc2c(c3oc(C)cc(=O)c13)C=CC(C)(C)O2
selectivity ratio [1]: 8.3 | CC50 [2]: 37.3 µg/mL (≈ 137 µM) | EC50 [3]: 4.49 µg/mL (≈ 16.5 µM) | inhibition at 20 µM (Tobacco mosaic virus [4]): 9.2%

CC(=O)Cc1cc(O)cc2oc(C)cc(=O)c12
selectivity ratio [1]: 13.5 | CC50 [2]: 88.7 µg/mL (≈ 382 µM) | EC50 [3]: 6.58 µg/mL (≈ 28.3 µM) | inhibition at 20 µM (Tobacco mosaic virus [4]): 6.7%

CC(=O)[C@@H]1c2cc(O)cc(O)c2C(=O)C[C@]1(C)O
selectivity ratio [1]: 28 | CC50 [2]: 88.3 µg/mL (≈ 353 µM) | EC50 [3]: 3.16 µg/mL (≈ 12.6 µM) | inhibition at 20 µM (Tobacco mosaic virus [4]): 6.4%

CC1=CC2(O)OC(C)=Cc3cc(O)cc(c32)O1 (centres undefined) [BARAKOL]
selectivity ratio [1]: 17.1 | CC50 [2]: 73.4 µg/mL (≈ 316 µM) | EC50 [3]: 4.28 µg/mL (≈ 18.4 µM) | inhibition at 20 µM (Tobacco mosaic virus [4]): 9%

CNCC(=O)N[C@@H](CO)C(=O)N[C@H]1[C@H](O)[C@@H](O)[C@H](n2ccc(N)nc2=O)O[C@@H]1C(N)=O [NINGNANMYCIN]
inhibition at 20 µM (Tobacco mosaic virus [5]): 27.4% | IC50 (Tobacco mosaic virus [6]): 49.9 µM | inhibition at 160 µM (Tobacco mosaic virus [7]): 82.7% | inhibition at 80 µM (Tobacco mosaic virus [8]): 61.3% | inhibition at 40 µM (Tobacco mosaic virus [9]): 48.3% | inhibition at 10 µM (Tobacco mosaic virus [10]): 22.6% | inhibition at 5 µM (Tobacco mosaic virus [11]): 11.8% | inhibition at 20 µM (Tobacco mosaic virus [4]): 30.2%

COc1cc2c(c3oc(C(=O)O)cc(=O)c13)C=CC(C)(C)O2 [PERFORATIC ACID]
selectivity ratio [1]: 2.3 | CC50 [2]: 26.5 µg/mL (≈ 87.7 µM) | EC50 [3]: 11.5 µg/mL (≈ 38.2 µM) | inhibition at 20 µM (Tobacco mosaic virus [5]): 10.2% | IC50 (Tobacco mosaic virus [6]): 127 µM | inhibition at 160 µM (Tobacco mosaic virus [7]): 54.7% | inhibition at 80 µM (Tobacco mosaic virus [8]): 36.8% | inhibition at 40 µM (Tobacco mosaic virus [9]): 25.4% | inhibition at 10 µM (Tobacco mosaic virus [10]): 9.27% | inhibition at 5 µM (Tobacco mosaic virus [11]): 5.62% | inhibition at 20 µM (Tobacco mosaic virus [4]): 13.6%

CC(=O)Cc1cc(O)cc2oc(C(=O)CCO)cc(=O)c12 [SIAMCHROMONES A]
selectivity ratio [1]: 26 | CC50 [2]: 127 µg/mL (≈ 436 µM) | EC50 [3]: 4.87 µg/mL (≈ 16.8 µM) | inhibition at 20 µM (Tobacco mosaic virus [5]): 18.4% | IC50 (Tobacco mosaic virus [6]): 86.4 µM | inhibition at 160 µM (Tobacco mosaic virus [7]): 62.4% | inhibition at 80 µM (Tobacco mosaic virus [8]): 47.2% | inhibition at 40 µM (Tobacco mosaic virus [9]): 30.3% | inhibition at 10 µM (Tobacco mosaic virus [10]): 11.4% | inhibition at 5 µM (Tobacco mosaic virus [11]): 6.21% | inhibition at 20 µM (Tobacco mosaic virus [4]): 15.2%

COc1cc(CC(C)=O)c2c(=O)cc(C(=O)CCO)oc2c1 [SIAMCHROMONES B]
selectivity ratio [1]: 16.3 | CC50 [2]: 85.2 µg/mL (≈ 280 µM) | EC50 [3]: 5.22 µg/mL (≈ 17.2 µM) | inhibition at 20 µM (Tobacco mosaic virus [4]): 9.8%

COc1cc(CC(C)=O)c2c(=O)cc(CCCO)oc2c1 [SIAMCHROMONES C]
selectivity ratio [1]: 6.87 | CC50 [2]: 43.6 µg/mL (≈ 150 µM) | EC50 [3]: 6.34 µg/mL (≈ 21.8 µM) | inhibition at 20 µM (Tobacco mosaic virus [4]): 8.6%

COc1cc(CC(C)=O)c2c(=O)cc(CCCOC(C)=O)oc2c1 [SIAMCHROMONES D]
selectivity ratio [1]: > 107 | CC50 [2]: > 200 µg/mL | EC50 [3]: 1.87 µg/mL (≈ 5.63 µM) | inhibition at 20 µM (Tobacco mosaic virus [4]): 7.5%

C/C=C/c1cc(=O)c2c(CC(C)=O)cc(O)cc2o1 [SIAMCHROMONES E]
selectivity ratio [1]: 9.37 | CC50 [2]: 26.7 µg/mL (≈ 103 µM) | EC50 [3]: 2.85 µg/mL (≈ 11 µM) | inhibition at 20 µM (Tobacco mosaic virus [4]): 9.2%

CC1(C)C=Cc2c(cc(O)c3c(=O)cc(CCCO)oc23)O1 [SIAMCHROMONES F]
selectivity ratio [1]: 68 | CC50 [2]: 196 µg/mL (≈ 650 µM) | EC50 [3]: 2.89 µg/mL (≈ 9.56 µM) | inhibition at 20 µM (Tobacco mosaic virus [5]): 42.7% | IC50 (Tobacco mosaic virus [6]): 31.2 µM | inhibition at 160 µM (Tobacco mosaic virus [7]): 96.8% | inhibition at 80 µM (Tobacco mosaic virus [8]): 89.2% | inhibition at 40 µM (Tobacco mosaic virus [9]): 61.4% | inhibition at 10 µM (Tobacco mosaic virus [10]): 26.7% | inhibition at 5 µM (Tobacco mosaic virus [11]): 13.5% | inhibition at 20 µM (Tobacco mosaic virus [4]): 35.3%

COc1cc2c(c3oc(CCCO)cc(=O)c13)C=CC(C)(C)O2 [SIAMCHROMONES G]
selectivity ratio [1]: > 23.6 | CC50 [2]: > 200 µg/mL | EC50 [3]: 8.46 µg/mL (≈ 26.7 µM) | inhibition at 20 µM (Tobacco mosaic virus [4]): 5.7%

Cc1cc(=O)c2c(O)c(C)c(O[C@@H]3O[C@H](CO)[C@@H](O)[C@H](O)[C@H]3O)c(C)c2o1 [UNCINOSIDE A]
selectivity ratio [1]: 5.89 | CC50 [2]: 22.8 µg/mL (≈ 59.6 µM) | EC50 [3]: 3.87 µg/mL (≈ 10.1 µM) | inhibition at 20 µM (Tobacco mosaic virus [4]): 7.9%

CC(C)c1cc(=O)c2c(O)cc(O[C@@H]3O[C@H](CO)[C@@H](O)[C@H](O)[C@H]3O)cc2o1 [URACHROMONE A]
selectivity ratio [1]: 31 | CC50 [2]: 69.5 µg/mL (≈ 182 µM) | EC50 [3]: 2.24 µg/mL (≈ 5.86 µM) | inhibition at 20 µM (Tobacco mosaic virus [5]): 13.7% | IC50 (Tobacco mosaic virus [6]): 156 µM | inhibition at 160 µM (Tobacco mosaic virus [7]): 50.9% | inhibition at 80 µM (Tobacco mosaic virus [8]): 30.7% | inhibition at 40 µM (Tobacco mosaic virus [9]): 22.4% | inhibition at 10 µM (Tobacco mosaic virus [10]): 8.11% | inhibition at 5 µM (Tobacco mosaic virus [11]): 4.76% | inhibition at 20 µM (Tobacco mosaic virus [4]): 11.5%

Cc1cn([C@H]2C[C@H](N=[N+]=[N-])[C@@H](CO)O2)c(=O)[nH]c1=O [ZIDOVUDINE]
selectivity ratio [1]: > 5880 | CC50 [2]: > 200 µg/mL | EC50 [3]: 0.034 µg/mL (≈ 0.127 µM)
